# ChEMBL document CHEMBL5154815, “A Series of Substituted Bis-Aminotriazines Are Activators of the Natriuretic Peptide Receptor C” (J Med Chem, 2022)
# Active and inactive are the calls of the source. The rule behind the calls is not given here.
# Key:
# [1] = Half life in fasted C57BL/6 mouse at 10 mg/kg, po by LC-MS/MS analysis; type: ADME, organism-based; conditions: in vivo
# [2] = AUC (0 to infinity) in fasted C57BL/6 mouse at 10 mg/kg, po by LC-MS/MS analysis; type: ADME, organism-based; design: time infinity, dose 10 mg/kg, route po; conditions: in vivo
# [3] = biological target: T1, Atrial natriuretic peptide receptor 3 (Mus musculus, UniProt P70180); experiment: Agonist activity at NPRC in wild type mouse mesenteric arteries assessed as vasorelaxation by Organ bath assay; type: tissue-based, Artery
# T1 sequence (P70180 whole entry): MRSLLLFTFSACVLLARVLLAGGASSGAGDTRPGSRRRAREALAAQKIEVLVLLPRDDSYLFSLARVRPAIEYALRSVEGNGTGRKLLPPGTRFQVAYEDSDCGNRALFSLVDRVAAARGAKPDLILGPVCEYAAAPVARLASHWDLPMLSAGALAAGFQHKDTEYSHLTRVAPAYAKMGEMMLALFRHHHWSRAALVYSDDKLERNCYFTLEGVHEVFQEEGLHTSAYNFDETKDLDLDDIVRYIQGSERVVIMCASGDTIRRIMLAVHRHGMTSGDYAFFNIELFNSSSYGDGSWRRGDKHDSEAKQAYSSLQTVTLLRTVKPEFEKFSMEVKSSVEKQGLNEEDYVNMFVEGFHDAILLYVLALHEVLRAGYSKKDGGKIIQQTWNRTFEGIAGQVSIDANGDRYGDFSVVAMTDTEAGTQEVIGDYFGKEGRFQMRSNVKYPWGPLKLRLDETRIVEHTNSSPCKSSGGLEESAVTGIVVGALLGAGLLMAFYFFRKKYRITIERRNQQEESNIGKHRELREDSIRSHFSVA
# Cytochrome P450 1A2 = biological target: T2, Cytochrome P450 1A2 (Homo sapiens, UniProt P05177); experiment: Inhibition of CYP1A2 in human liver microsomes using phenacetin as substrate preincubated for 10 mins followed by NADPH addition and measured after 10 mins by LC/MS/MS analysis
# T2 sequence (P05177 whole entry): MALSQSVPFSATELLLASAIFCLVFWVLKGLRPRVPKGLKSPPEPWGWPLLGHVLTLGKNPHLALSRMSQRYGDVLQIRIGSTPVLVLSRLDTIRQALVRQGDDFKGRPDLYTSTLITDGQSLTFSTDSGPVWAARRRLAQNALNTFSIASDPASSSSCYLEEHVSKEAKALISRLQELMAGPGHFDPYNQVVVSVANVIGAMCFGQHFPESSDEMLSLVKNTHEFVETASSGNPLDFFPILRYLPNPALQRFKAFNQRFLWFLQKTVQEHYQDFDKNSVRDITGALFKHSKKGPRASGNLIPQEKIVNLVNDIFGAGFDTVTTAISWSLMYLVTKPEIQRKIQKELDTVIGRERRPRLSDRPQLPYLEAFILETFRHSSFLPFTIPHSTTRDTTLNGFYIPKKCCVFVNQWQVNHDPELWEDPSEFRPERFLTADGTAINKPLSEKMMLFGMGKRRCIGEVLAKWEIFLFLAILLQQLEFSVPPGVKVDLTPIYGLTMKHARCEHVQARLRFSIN
# [4] = Solubility of compound in PBS at 10 mM after 3 hrs by UV analysis; conditions: buffer, 10000 µM
# Cytochrome P450 2C9 = Cytochrome P450 2C9 (Homo sapiens, UniProt P11712); experiment: Inhibition of CYP2C9 in human liver microsomes using diclofenac as substrate preincubated for 10 mins followed by NADPH addition and measured after 10 mins by LC/MS/MS analysis
# in vivo = conditions: C57BL/6, mouse, po, 10 mg/kg
# [5] = Clearance in fasted C57BL/6 mouse at 3 mg/kg, iv by LC-MS/MS analysis; type: ADME, organism-based; conditions: in vivo
# [6] = biological target: T3, Atrial natriuretic peptide receptor 3 (Rattus norvegicus) (UniProt P41740); experiment: Agonist activity at NPRC in rat small mesenteric arteries assessed as inhibition of cANF4-23 induced vasorelaxation in presence of M372049 by Organ bath assay; type: tissue-based; conditions: Artery, filed as agonist
# T3 sequence (whole entry): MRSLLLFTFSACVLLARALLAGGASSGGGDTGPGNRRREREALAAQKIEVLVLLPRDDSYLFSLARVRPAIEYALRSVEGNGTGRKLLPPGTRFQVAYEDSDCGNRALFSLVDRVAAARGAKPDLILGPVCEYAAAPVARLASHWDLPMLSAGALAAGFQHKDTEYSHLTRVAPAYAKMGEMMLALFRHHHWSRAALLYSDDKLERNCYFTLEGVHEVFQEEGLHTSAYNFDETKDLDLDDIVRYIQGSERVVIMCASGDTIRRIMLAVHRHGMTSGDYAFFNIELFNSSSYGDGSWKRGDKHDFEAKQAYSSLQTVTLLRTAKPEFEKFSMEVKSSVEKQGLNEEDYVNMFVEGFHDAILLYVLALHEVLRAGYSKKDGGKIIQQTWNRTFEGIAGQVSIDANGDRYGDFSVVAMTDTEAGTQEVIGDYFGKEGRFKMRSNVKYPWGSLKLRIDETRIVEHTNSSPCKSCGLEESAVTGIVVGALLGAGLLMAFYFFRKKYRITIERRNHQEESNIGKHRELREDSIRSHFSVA
# Summary of the method: (§1)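 Small mesenteric artery rings from male Wistar rats in classical tissue-bath pharmacology. Vessels were preincubated 15 min with M372049 10 μM or osteocrin 100 nM before the vasorelaxant response to test agents was assessed.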
# [7] = biological target: T3, Atrial natriuretic peptide receptor 3 (Rattus norvegicus); experiment: Agonist activity at NPRC in rat small mesenteric arteries assessed as inhibition of cANF4-23 induced vasorelaxation in presence of osteocrin by Organ bath assay; type: tissue-based; conditions: Artery, filed as agonist; summary of the method: as §1
# Sequence of Cytochrome P450 2C9 (P11712 whole entry): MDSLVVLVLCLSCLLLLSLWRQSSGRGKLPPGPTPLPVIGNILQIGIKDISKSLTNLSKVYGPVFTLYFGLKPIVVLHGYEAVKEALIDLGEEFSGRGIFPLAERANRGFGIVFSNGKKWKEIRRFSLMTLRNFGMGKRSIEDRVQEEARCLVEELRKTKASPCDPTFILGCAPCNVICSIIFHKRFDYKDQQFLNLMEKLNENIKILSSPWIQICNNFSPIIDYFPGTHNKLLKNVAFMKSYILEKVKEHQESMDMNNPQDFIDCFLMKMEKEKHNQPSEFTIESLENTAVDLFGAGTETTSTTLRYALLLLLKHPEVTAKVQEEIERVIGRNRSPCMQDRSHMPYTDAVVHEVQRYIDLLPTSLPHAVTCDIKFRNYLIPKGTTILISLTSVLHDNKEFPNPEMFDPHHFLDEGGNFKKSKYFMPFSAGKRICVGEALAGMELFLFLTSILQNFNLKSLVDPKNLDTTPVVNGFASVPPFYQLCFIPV
structure (smiles),measurement,setting,value
CC(=O)Nc1ccc(Nc2ncnc(NCCC(=O)OC(C)(C)C)n2)cc1,half-life,[1],82.2 min
same,AUC(0-inf),[2],653 ng·h/mL
same,EC50,[3],1.58 µM
same,IC50,Cytochrome P450 1A2,> 50 µM
same,solubility,[4],71.17 mg/mL
same,IC50,Cytochrome P450 2C9,> 50 µM
same,Tmax,in vivo,15 min
same,clearance,[5],112 mL/min/kg
same,Activity,[6],Active
same,Activity,[7],Active
